Hits are enriched below; roughly 6.4% of the tested compounds scored in any of these assays.
HUVEC inhibit – inhibitors of human endothelial cell proliferation; HUVEC proliferation, CellTiter-Glo luminescence, 72 h; active compounds read low; viability, % at 10 µM (by protocol); hit rate 1.1% among 86,000; AID 648;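 active means viability at or below 30%; inactive means viability above 30%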;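 further: 100% = median luminescence of DMSO-only cell control wells on each plate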
E coli WT exp – growth inhibitors of E. coli BW25113 wild type | OD600 absorbance | growth inhibition, % at 100 µM | hit rate 0.15% among 98,000;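 active means growth inhibition above about 50% at one test dose, limit read from the data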;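 further: growth measured after 20 h incubation at 37 °C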
Fibroblast inh – blocks proliferation of human lung fibroblasts; LL 47 human lung fibroblast viability, ATP luminescence; active compounds read low; viability, % at 10 µM; hit rate 1.1% among 85,000;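 active means viability at or below 50% in the single dose screen; inactive means viability above 50%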;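 further: compound exposure lasted 72 h before the ATP readout; 100% = median luminescence of untreated cell-only wells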
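Material: Human LL 47 lung fibroblast cells | Input: 1,150 cells/well | Buffer or medium: IMEM plus 15% FBS | Compound dosing: 0.1% DMSO in all compound wells | Times: Overnight cell rest, 72 h compound treatment at 37 °C | Signal: CellTiter-Glo luminescence measuring cellular ATP | Measure: % viability versus median cells-only luminescence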
H69AR inhibit – growth inhibitors of human H69AR lung tumor cells; H69AR lung tumor viability, ATP luminescence, 72 h; active compounds read low; viability, % at 10 µM; hit rate 6% among 85,000; AID 598;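 active means viability at or below 40%; inactive means viability above 40%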;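 further: multidrug resistant small cell line overexpressing MRP-1 efflux transporter; 100% = mean luminescence of untreated control wells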
Ecoli tolC – E. coli tolC mutant growth inhibition; E. coli BW25113 tolC mutant growth, OD615; growth inhibition, % at 10 µM (by protocol); hit rate 2.2% among 65,000;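 active means growth inhibition at or above a cutoff equal to the mean over every tested compound plus 3 SD, cut at about 60% in these data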;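 further: growth measured after 20 h incubation at 37 °C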
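System: E. coli ΔtolC::kan strain BW25113; Buffer or medium: LB broth supplemented with 50 µg/mL kanamycin; Compound: 10 µM final, single dose; Incubation: bacterial growth with compound for 20 h at 37 °C; Signal: A615 absorbance measurement; Evaluation: growth inhibition in percent.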
Jurkat tox 60K – cytotoxic compounds reducing Jurkat cell viability; Jurkat E6.1 viability, ATP luminescence, 48 h; inhibition, % at 4 µM; hit rate 1.2% among 56,000; AID 463;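 active means inhibition above the mean inhibition of all tested compounds plus 3 SD, cut at about 28% in these data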
An asterisk follows results filed as active.

O=C(Nc1ccc2c(c1)OCO2)c1ccc(COc2ccc3c(c2)CCC3)o1 was read as HUVEC inhibit 72, E coli WT exp -1, Fibroblast inh 99, H69AR inhibit 88, Ecoli tolC 72* and Jurkat tox 60K -2.
For CCOC(=O)C1=C(N)n2c(s/c(=C/c3ccccc3)c2=O)=C(C(=O)OCC)C1c1ccccc1 (centres undefined) the results were HUVEC inhibit 99, E coli WT exp -8, Fibroblast inh 66 and H69AR inhibit 9.5*.
`COc1cc(NC(=O)c2ccco2)c(OC)cc1NC(=O)c1cc(OC)c(OC)c(OC)c1` gave HUVEC inhibit 71, E coli WT exp -3, Fibroblast inh 107, H69AR inhibit 24*, Ecoli tolC -9 and Jurkat tox 60K -1.
Cc1nc(N2CCOCC2)c(C#N)c(C)c1Br was read as HUVEC inhibit 92, E coli WT exp 0, Fibroblast inh 100 and H69AR inhibit 104.
For Cc1ccc(NC(=O)CSc2nc3ccccc3c(=O)n2CCCN2CCCCC2)cc1C the results were HUVEC inhibit 13*, E coli WT exp 8, Fibroblast inh 3.0* and H69AR inhibit 2.2*.
`COCCCNC(=O)c1c(N)n(/N=C/c2cccnc2)c2nc3ccccc3nc12` gave E coli WT exp -9 and Ecoli tolC 4.
Screening CC(=O)OCC(=O)Nc1ccc(C(C)=O)cc1 returned HUVEC inhibit 97, E coli WT exp 7, Fibroblast inh 101 and H69AR inhibit 39*.
`COc1ccccc1Nc1nc(N)nc(CN2CCC(Cc3ccccc3)CC2)n1` gave HUVEC inhibit 72, E coli WT exp 16, Fibroblast inh 92, H69AR inhibit 40*, Ecoli tolC 24 and Jurkat tox 60K -1.
COc1ccc(C2NC(c3ccc(OC)c(OC)c3OC)C(C)C(=O)C2C)c(OC)c1OC (centres undefined) was read as HUVEC inhibit 102, E coli WT exp -6, Fibroblast inh 87, H69AR inhibit 91, Ecoli tolC 4 and Jurkat tox 60K -2.
For O=c1[nH]cnc2c1sc(=S)n2-c1ccccc1 the results were HUVEC inhibit 92, E coli WT exp -15, Fibroblast inh 105, H69AR inhibit 76, Ecoli tolC -25 and Jurkat tox 60K 0.
Cc1cccc(OCCn2c(NC(=O)c3ccco3)nc3ccccc32)c1 was read as HUVEC inhibit 53, E coli WT exp -6, Fibroblast inh 55, H69AR inhibit 45, Ecoli tolC 98* and Jurkat tox 60K -1.
Nc1nonc1-c1noc(-c2ccccc2Br)n1 was read as HUVEC inhibit 65, E coli WT exp -4, Fibroblast inh 98, H69AR inhibit 94, Ecoli tolC 3 and Jurkat tox 60K -4.
Cc1cccc(OCC(=O)Nc2ccc(S(=O)(=O)N3CCN(C)CC3)cc2)c1 was read as HUVEC inhibit 99, Fibroblast inh 105 and H69AR inhibit 90.
CCOC(=O)c1ccc(CNC(=O)CCC(=O)O)cc1 was read as HUVEC inhibit 111, E coli WT exp 0, Fibroblast inh 103, H69AR inhibit 90 and Ecoli tolC -7.
`CC(Cc1cccs1)NC(=O)Nc1ccc(Cl)c(Cl)c1` (centres undefined) gave HUVEC inhibit 56, E coli WT exp 20, Fibroblast inh 106 and H69AR inhibit 26*.
For CC(=O)Nc1ccc2nc(SCC(=O)O)sc2c1 the results were HUVEC inhibit 96, E coli WT exp -8, Fibroblast inh 100, H69AR inhibit 94, Ecoli tolC -14 and Jurkat tox 60K -6.
For O=C(c1cccc(S(=O)(=O)N2CCOCC2)c1)N1CCCc2ccccc21 the results were HUVEC inhibit 94, E coli WT exp -3, Fibroblast inh 95, H69AR inhibit 95, Ecoli tolC 11 and Jurkat tox 60K 0.
`Cc1cc(C(=O)CSc2nnc(-c3ccc(F)cc3)o2)c(C)n1CC1COc2ccccc2O1` (centres undefined) gave HUVEC inhibit 52, E coli WT exp -9, Fibroblast inh 81 and H69AR inhibit 33*.
For CC(C(=O)Nc1sc2c(c1C(=O)NCc1ccco1)CCCC2)N1C(=O)c2ccccc2C1=O (centres undefined) the results were HUVEC inhibit 85, E coli WT exp -13, Fibroblast inh 100 and H69AR inhibit 23*.
Screening Cc1ccc(Cn2nnc3c(=O)n(CC(=O)NCc4ccc5c(c4)OCO5)cnc32)cc1 returned HUVEC inhibit 67, Fibroblast inh 96, H69AR inhibit 39*, Ecoli tolC -7 and Jurkat tox 60K -4.
For CCOC(=O)Cn1c(=O)sc2ccccc21 the results were HUVEC inhibit 85, E coli WT exp -4, Fibroblast inh 85, H69AR inhibit 98, Ecoli tolC -9 and Jurkat tox 60K 8.
Screening COc1ccc2cc3cc(C(=O)NCCc4ccc(OC)c(OC)c4)oc3nc2c1 returned HUVEC inhibit 25*, E coli WT exp -4, Fibroblast inh 120, H69AR inhibit 29*, Ecoli tolC -7 and Jurkat tox 60K 18.
O=C(Nc1nncs1)C1COc2ccccc2O1 (centres undefined) was read as HUVEC inhibit 97, E coli WT exp -12, Fibroblast inh 105, H69AR inhibit 97, Ecoli tolC -3 and Jurkat tox 60K 0.
`CCOCCCNC(=O)c1cc2sc(Cl)cc2n1CC` gave HUVEC inhibit 63, E coli WT exp 1, Fibroblast inh 100, H69AR inhibit 36*, Ecoli tolC 17 and Jurkat tox 60K 2.
Screening C/C=C/COC(=O)c1[nH]c2c(c1C)C(=O)CC(c1ccc(N(C)C)cc1)C2 (centres undefined) returned HUVEC inhibit 79, E coli WT exp -8, Fibroblast inh 110, H69AR inhibit 29*, Ecoli tolC 32 and Jurkat tox 60K 0.
COc1ccc(S(=O)(=O)Nc2ccccc2C(F)(F)F)cc1 was read as HUVEC inhibit 93, E coli WT exp 2, Fibroblast inh 102, H69AR inhibit 89, Ecoli tolC 9 and Jurkat tox 60K 1.
Cn1c(=O)c2c(nc(NCc3ccc4c(c3)OCO4)n2Cc2ccc(F)cc2)n(C)c1=O was read as HUVEC inhibit 57, E coli WT exp 1, Fibroblast inh 84, H69AR inhibit 23* and Ecoli tolC 8.
OCCN1CCN(c2nc(NCc3ccco3)c3ccccc3n2)CC1 was read as HUVEC inhibit 91, Fibroblast inh 96 and H69AR inhibit 83.
Cc1sc2ncnc(Sc3nnnn3-c3ccccc3)c2c1C was read as HUVEC inhibit 26*, E coli WT exp -6, Fibroblast inh 10*, H69AR inhibit 0.9*, Ecoli tolC 19 and Jurkat tox 60K 1.
CC(C)C1Oc2ccccc2N(CC(=O)N(Cc2ccccn2)CC2CCCO2)C1=O (centres undefined) was read as HUVEC inhibit 103, E coli WT exp 1, Fibroblast inh 93, H69AR inhibit 71, Ecoli tolC -11 and Jurkat tox 60K -4.
Screening O=C(O)c1cnn2c(C(F)F)cc(C3CC3)nc12 returned HUVEC inhibit 97, E coli WT exp -5, Fibroblast inh 100 and H69AR inhibit 94.
COc1cc(-c2nnc(Sc3ccc(C(F)(F)F)cc3[N+](=O)[O-])o2)cc(OC)c1OC was read as HUVEC inhibit 72, E coli WT exp -3, Fibroblast inh 83 and H69AR inhibit 1.0*.
Screening COc1nc(OC)nc(N2CCC(C(=O)NCC3CCCCC3)CC2)n1 returned HUVEC inhibit 105, E coli WT exp 2, Fibroblast inh 98, H69AR inhibit 31*, Ecoli tolC 21 and Jurkat tox 60K 7.

Assay outcomes (PubChem)
